Experimental data: article PMC3390648 (The Journal of Biological Chemistry, 2012)
Ends that are not written are not given here.

Key:
yeast primase [1] = assay: Binding of pol1 C-terminal peptide to yeast primase; conditions: qualitative statement of abstract; method not given
yeast primase [2] = assay: GST pulldown with yeast primase; assay type: binding; conditions: mutation to alanine of Phe1463
Method in brief: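 GST-Pol1 1453–1468, wild type or single alanine mutants, was expressed in E. coli BL21(DE3). An excess was bound to glutathione-Sepharose and washed in 25 mM HEPES pH 7.0, 250 mM KCl, 1% BSA, 0.1% NP-40, 1 mM TCEP. Beads were incubated with 20 μM yeast primase (Pri1(1–409)/Pri2(49–513)) for 2 h at 4 °C, then washed, ending with a BSA-free wash. Bound protein was read by SDS-PAGE with Coomassie staining.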

Pol12 = assay: Immunoprecipitation and immunoblotting, Pol12; assay type: cell-based, Saccharomyces cerevisiae; conditions: diploid yeast, anti-HA beads, native cell extracts, immunoblotting

GRRYVDMTSIFDFMLN [pol1 peptide]
binding to primase (yeast primase [1]): binds primase with high affinity

F1463A (GRRYVDMTSIADFMLN; also: GST fusion, N-terminal)
interaction with primase (abstract summary, in vitro) (yeast primase [2]): abrogates the interaction with the primase

B1: Pol1: wild-type catalytic subunit of yeast pol α (protein)
chain: MSSKSEKLEKLRKLQAARNGTSIDDYEGDESDGDRIYDEIDEKEYRARKRQELLHDDFVVDDDGVGYVDRGVEEDWREVDNSSSDEDTGNLASKDSKRKKNIKREKDHQITDMLRTQHSKSTLLAHAKKSQKKSIPIDNFDDILGEFESGEVEKPNILLPSKLRENLNSSPTSEFKSSIKRVNGNDESSHDAGISKKVKIDPDSSTDKYLEIESSPLKLQSRKLRYANDVQDLLDDVENSPVVATKRQNVLQDTLLANPPSAQSLADEEDDEDSDEDIILKRRTMRSVTTTRRVNIDSRSNPSTSPFVTAPGTPIGIKGLTPSKSLQSNTDVATLAVNVKKEDVVDPETDTFQMFWLDYCEVNNTLILFGKVKLKDDNCVSAMVQINGLCRELFFLPREGKTPTDIHEEIIPLLMDKYGLDNIRAKPQKMKYSFELPDIPSESDYLKVLLPYQTPKSSRDTIPSDLSSDTFYHVFGGNSNIFESFVIQNRIMGPCWLDIKGADFNSIRNASHCAVEVSVDKPQNITPTTTKTMPNLRCLSLSIQTLMNPKENKQEIVSITLSAYRNISLDSPIPENIKPDDLCTLVRPPQSTSFPLGLAALAKQKLPGRVRLFNNEKAMLSCFCAMLKVEDPDVIIGHRLQNVYLDVLAHRMHDLNIPTFSSIGRRLRRTWPEKFGRGNSNMNHFFISDICSGRLICDIANEMGQSLTPKCQSWDLSEMYQVTCEKEHKPLDIDYQNPQYQNDVNSMTMALQENITNCMISAEVSYRIQLLTLTKQLTNLAGNAWAQTLGGTRAGRNEYILLHEFSRNGFIVPDKEGNRSRAQKQRQNEENADAPVNSKKAKYQGGLVFEPEKGLHKNYVLVMDFNSLYPSIIQEFNICFTTVDRNKEDIDELPSVPPSEVDQGVLPRLLANLVDRRREVKKVMKTETDPHKRVQCDIRQQALKLTANSMYGCLGYVNSRFYAKPLAMLVTNKGREILMNTRQLAESMNLLVVYGDTDSVMIDTGCDNYADAIKIGLGFKRLVNERYRLLEIDIDNVFKKLLLHAKKKYAALTVNLDKNGNGTTVLEVKGLDMKRREFCPLSRDVSIHVLNTILSDKDPEEALQEVYDYLEDIRIKVETNNIRIDKYKINMKLSKDPKAYPGGKNMPAVQVALRMRKAGRVVKAGSVITFVITKQDEIDNAADTPALSVAERAHALNEVMIKSNNLIPDPQYYLEKQIFAPVERLLERIDSFNVVRLSEALGLDSKKYFRREGGNNNGEDINNLQPLETTITDVERFKDTVTLELSCPSCDKRFPFGGIVSSNYYRVSYNGLQCKHCEQLFTPLQLTSQIEHSIRAHISLYYAGWLQCDDSTCGIVTRQVSVFGKRCLNDGCTGVMRYKYSDKQLYNQLLYFDSLFDCEKNKKQELKPIYLPDDLDYPKEQLTESSIKALTEQNRELMETGRSVVQKYLNDCGRRYVDMTSIFDFMLN
modifications: left off: 6HA, end not stated, kept
association with Pol12 (Pol12): all associated equally well with Pol12
